# Assay results taken from ChEMBL document CHEMBL4014310, “Selective IKur Inhibitors for the Potential Treatment of Atrial Fibrillation: Optimization of the Phenyl Quinazoline Series Leading to Clinical Candidate 5-[5-Phenyl-4-(pyridin-2-ylmethylamino)quinazolin-2-yl]pyridine-3-sulfonamide” (J Med Chem, 2017).
# pIC50: −log10 of the molar value. The source made the active and inactive calls. No cut-off for these calls is given here.
# Assays:
# [1] = AUC in dog at 0.1 mg/kg, iv or 1 mg/kg, po; assay type: ADME, organism-based, Canis lupus familiaris; details: in vivo
# Outline: (§1)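 Single-dose PK study in mouse and rat (2 mg/kg iv, 5 mg/kg po), cynomolgus monkey (1 mg/kg iv and po) and dog (0.1 mg/kg iv, 1 mg/kg po). Dosing vehicle was 1:4:5 EtOH/propylene glycol/PEG400. Clearance, Vss, half-life, Cmax, Tmax, AUC (μM h) and oral %F were derived from plasma levels.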
# [2] = Cmax in rat at 2 mg/kg, iv or 5 mg/kg, po; assay type: ADME, organism-based; details: in vivo; outline: as §1
# [3] = Oral bioavailability in dog at 1 mg/kg; assay type: ADME, organism-based, Canis lupus familiaris; details: in vivo
# Outline: (§2)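 Single-dose PK in mouse and rat (2 mg/kg iv, 5 mg/kg po), cynomolgus monkey (1 mg/kg iv and po) and dog (0.1 mg/kg iv, 1 mg/kg po). Dosing vehicle was 1:4:5 EtOH/propylene glycol/PEG400. Parameters reported: clearance, Vss, half-life, Cmax, Tmax, AUC and oral bioavailability.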
# [4] = AUC in rat at 2 mg/kg, iv or 5 mg/kg, po; assay type: ADME, organism-based; details: in vivo; outline: as §1
# Canis familiaris [5] = assay: Effect on QTc interval in pacing-induced mongrel dog heart failure model at 0.1 to 0.3 mg/kg, po; assay type: organism-based, Canis lupus familiaris; details: in vivo
# Outline: (§3)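 Simultaneous atrio-ventricular pacing dog model of atrial arrhythmia. Compound was given orally at 0.1 or 0.3 mg/kg in 10% EtOH/40% propylene glycol/50% PEG 400. AF inducibility was scored as mean number of AF inductions and total AF duration, with QTc monitored and plasma concentration measured. n = 7 control, 5 (0.1 mg/kg) and 6 (0.3 mg/kg) dogs.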
# Oryctolagus cuniculus [6] = assay: Antiatrial fibrillation activity in methoxamine-sensitised rabbit assessed as increase in atrial effective refractory period at 3 mg/kg, iv administered as 10 mins infusion relative to control; assay type: functional
# Outline: (§4)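 Rabbit, iv dosing at 1 or 3 mg/kg. AERP was measured at 10, 20 and 30 min time points as % prolongation, and plasma compound concentration was measured at the same time points and correlated with the AERP change.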
# Plasma = assay: Plasma concentration in pacing-induced mongrel dog heart failure model at 0.1 mg/kg, po; assay type: ADME, organism-based, Canis lupus familiaris; details: in vivo
# Outline: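 Simultaneous atrio-ventricular pacing dog model used to measure AF inducibility. Dogs were dosed orally at 0.1 mg/kg (n = 5) or 0.3 mg/kg (n = 6) in 10% EtOH/40% propylene glycol/50% PEG 400, and plasma concentration was measured alongside AF inductions and QTc.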
# Oryctolagus cuniculus [7] = assay: Antiatrial fibrillation activity in methoxamine-sensitised rabbit assessed as increase in atrial effective refractory period at 1 mg/kg, iv administered as 30 mins infusion relative to control; assay type: functional; outline: as §4
# [8] = Clearance in mouse at 2 mg/kg, iv or 5 mg/kg, po; assay type: ADME, organism-based; details: in vivo; outline: as §1
# [9] = Cmax in dog at 0.1 mg/kg, iv or 1 mg/kg, po; assay type: ADME, organism-based, Canis lupus familiaris; details: in vivo; outline: as §1
# Canis familiaris [10] = assay: Antiarrhythmic activity in mongrel dog heart failure model assessed as reduction in pacing-induced total atrial fibrillation duration at 0.1 to 0.3 mg/kg, po; assay type: functional, organism-based; details: Canis lupus familiaris; outline: as §3
# Oryctolagus cuniculus [11] = assay: Antiatrial fibrillation activity in methoxamine-sensitised rabbit assessed as plasma concentration required to show increase in atrial effective refractory period at 0.17 mg/kg, iv measured 15 mins post infusion; assay type: functional, organism-based
# Outline: (§5)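 Rabbit, iv infusion of compound in DMF (0.17 mg/mL) with a 0.17 mg/kg maintenance dose. AERP was normalized to DMF vehicle, with time counted from the start of the maintenance infusion. Tissues were collected after 30 min. n = 3 rabbits; means ± standard error.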
# Oryctolagus cuniculus [12] = assay: Antiatrial fibrillation activity in methoxamine-sensitised rabbit assessed as increase in atrial effective refractory period at 0.17 mg/kg, iv measured 30 mins post infusion relative to control; assay type: functional; outline: as §5
# [13] = Half life in cynomolgus monkey at 1 mg/kg, iv or 1 mg/kg, po; assay type: ADME, organism-based, Macaca fascicularis; details: in vivo; outline: as §1
# [14] = Ratio of drug level in Sprague-Dawley rat brain to plasma at 3 mg/kg, iv administered as 10 mins infusion by LC-MS/MS analysis; assay type: ADME, organism-based; details: brain and plasma, read-out: BPR
# [15] = Inhibition of IKs (unknown origin); parameters: species or system Homo sapiens
# [16] = Protein binding in rat plasma; assay type: ADME, cell-free; details: read-out: PPB
# Oryctolagus cuniculus [17] = assay: Antiatrial fibrillation activity in methoxamine-sensitised rabbit assessed as plasma concentration required to show 10% increase in atrial effective refractory period at 0.17 mg/kg, iv administered as 30 mins infusion; assay type: functional, organism-based; outline: as §5
# Oryctolagus cuniculus [18] = assay: Antiatrial fibrillation activity in methoxamine-sensitised rabbit assessed as increase in atrial effective refractory period at 0.17 mg/kg, iv administered as 1 min infusion relative to control; assay type: functional; outline: as §5
# Oryctolagus cuniculus [19] = assay: Effect on ventricle effective refractory period in methoxamine-sensitised rabbit at 3 mg/kg, iv administered as 10 to 30 mins infusion; assay type: ADME, organism-based; details: in vivo
# [20] = Volume of distribution at steady state in mouse at 2 mg/kg, iv or 5 mg/kg, po; assay type: ADME, organism-based; details: in vivo, read-out: Vdss; outline: as §2
# [21] = Volume of distribution at steady state in dog at 0.1 mg/kg, iv or 1 mg/kg, po; assay type: ADME, organism-based, Canis lupus familiaris; details: in vivo, read-out: Vdss; outline: as §2
# [22] = Volume of distribution at steady state in rat at 2 mg/kg, iv or 5 mg/kg, po; assay type: ADME, organism-based; details: in vivo, read-out: Vdss; outline: as §2
# [23] = AUC in mouse at 2 mg/kg, iv or 5 mg/kg, po; assay type: ADME, organism-based; details: in vivo; outline: as §1
# [24] = Oral bioavailability in cynomolgus monkey at 1 mg/kg; assay type: ADME, organism-based, Macaca fascicularis; details: in vivo; outline: as §1
# [25] = Inhibition of calcium channel (unknown origin); parameters: species or system Homo sapiens
# [26] = Plasma concentration in methoxamine-sensitised rabbit at 1 mg/kg, iv administered as 30 mins infusion; assay type: ADME, organism-based, Oryctolagus cuniculus
# Oryctolagus cuniculus [27] = assay: Antiatrial fibrillation activity in methoxamine-sensitised rabbit assessed as increase in atrial effective refractory period at 0.17 mg/kg, iv administered as 15 mins infusion relative to control; assay type: functional; outline: as §5
structure (smiles),measurement,setting,value
NS(=O)(=O)c1cncc(-c2nc(NCc3ccccn3)c3c(-c4ccccc4)cccc3n2)c1 [BMS-919373],AUC,[1],590 µM·h
same,Cmax,[2],7.9 µM
same,bioavailability,[3],64%
same,AUC,[4],49 µM·h
same,Activity,Canis familiaris [5],Non-Toxic
same,Activity,Oryctolagus cuniculus [6],10.8%
same,concentration,Plasma,0.47 µM
same,Activity,Oryctolagus cuniculus [7],10.7%
same,clearance,[8],10.6 mL/min/kg
same,Cmax,[9],7.8 µM
same,Activity,Canis familiaris [10],Active
same,Cp,Oryctolagus cuniculus [11],0.1 µM
same,Activity,Oryctolagus cuniculus [12],11.4%
same,half-life,[13],4.6 h
same,Kp at 10 min,[14],0.1
same,pIC50,[15],< 5.00
same,fraction unbound,[16],< 0.01
same,Cp,Oryctolagus cuniculus [17],0.15 µM
same,Activity,Oryctolagus cuniculus [18],9.9%
same,Activity,Oryctolagus cuniculus [19],Non-Toxic
same,Vd,[20],1.8 L/kg
same,Vd,[21],0.2 L/kg
same,Vd,[22],0.9 L/kg
same,AUC,[23],21 µM·h
same,bioavailability,[24],100%
same,pIC50,[25],< 5.00
same,concentration at 0.5 h,[26],1.3 µM
same,Activity,Oryctolagus cuniculus [27],11%
